Legend:
[1] = test system: BV-2; assay: Inhibition of LPS-induced NO production in mouse BV2 cells preincubated for 1 hr followed by LPS addition measured after 24 hrs by Griess assay; type: functional, cell-based
How it was run: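 BV2 cells seeded at 4 × 10^4 cells/well. Compounds were dissolved in DMSO, final DMSO under 0.1%. Pretreatment lasted 1 h, then LPS 500 ng/mL was added and cells incubated 24 h. Nitrite in the medium was measured by Griess assay. IC50 given as mean ± SD of three experiments; ω-nitro-L-arginine methyl ester served as positive control.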

[2] = organism: Mus musculus; assay: Cytotoxicity against mouse BV2 cells assessed as reduction in cell viability after 24 hrs by MTT assay; type: toxicity, cell-based; details: bv-2, 24 h
How it was run: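 BV2 microglia kept in DMEM with 10% FBS, penicillin 100 IU/mL and streptomycin, at 37.8 °C under 5% CO2. Cells were incubated 24 h in 96-well plates. Medium was then replaced with MTT 0.2 mg/mL for 3 h at 37.8 °C, and formazan was dissolved in DMSO. Absorbance read at 540 nm; viability given as percent of control.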

SMILES | IC50 [1] [µM] | Activity [2]
CCC(C)C(=O)c1c(O)c(Cc2c(O)cc(O)c3c2O[C@H](c2ccc(O)c(O)c2)[C@@H](O)C3)c(O)c(C)c1OC (stereo partly specified) | 60.4 | Non-Toxic
COc1c(C)c(O)c(Cc2c(O)cc(O)c3c2O[C@H](c2ccc(O)c(O)c2)[C@@H](O)C3)c(O)c1C(=O)C(C)C | 54.6 | Non-Toxic
COC(=O)[C@@H](N)CCCNC(=N)N[N+](=O)[O-] [L-NAME] | 24.7 | –

Now from value to compound, other results behind:

IC50 [1] [µM] | SMILES | Activity [2]
43.6 to 52.4 | CCCC(=O)c1c(O)c(Cc2c(O)cc(O)c3c2O[C@H](c2ccc(O)c(O)c2)[C@@H](O)[C@@H]3c2c(O)cc(O)c3c2O[C@H](c2ccc(O)c(O)c2)[C@H](O)C3)c(O)c(C)c1OC | Non-Toxic
38.1 to 43.6 | CCCC(=O)c1c(O)c(Cc2c(O)cc(O)c3c2O[C@H](c2ccc(O)c(O)c2)[C@@H](O)C3)c(O)c(C)c1OC | Non-Toxic
38.1 | COc1c(C)c(O)c(Cc2c(O)cc(O)c3c2O[C@H](c2ccc(O)c(O)c2)[C@@H](O)[C@@H]3c2c(O)cc(O)c3c2O[C@H](c2ccc(O)c(O)c2)[C@H](O)C3)c(O)c1C(=O)C(C)C | Non-Toxic
